Measurements from different studies.
Protocols differ between the studies behind these lines.
Target: Epithelial discoidin domain-containing receptor 1 (DDR1, Homo sapiens, UniProt Q08345)

SMILES	observed	action	method	concentration	quantity	result
CN1CC(Oc2cnc(C#N)cc2-c2ccn3nc(NC(=O)C4CC4)cc3c2)C1	enzyme activity	inhibitor		1 µM	inhibition	29%
CNC(=O)c1cc2c(Oc3ccc(NC(=O)C4(C(=O)Nc5ccc(F)cc5)CC4)cc3)ccnc2cc1OC	enzyme activity	inhibitor	radiometric	1 µM	inhibition	88%
Cc1cnc(NC2CCOCC2)nc1-n1cnc(C(=O)NC(CN)c2cc(F)cc(Cl)c2)c1 (centres unmarked)	enzyme activity	inhibitor	radiometric	1 µM	remaining activity	104%
CC(C)(O)[C@H]1CC[C@H](Nc2ccc3ncc(-c4cccc(C(F)(F)F)c4)n3n2)CC1	enzyme activity	inhibitor		1 µM	remaining activity	6.32%
Nc1c(C(=O)NCc2ccc(C(=O)NCCCC3CCCCC3)cc2)cnn1-c1ccccc1	binding		competition with immobilised ligand	1 µM	remaining binding	43%
COc1cc(Cl)c(C(=O)N[C@@H](CN[C@H]2CC[C@@H](N)CC2)Cc2ccc(C#N)cc2)cc1-c1ccc(CN[C@H](C)c2ccc(C)cc2)o1	enzyme activity	inhibitor		1 µM	remaining activity	112%
Cc1cc(NC(=O)c2cccc3cc(-c4cccc5[nH]nc(N)c45)ccc23)ccc1F	enzyme activity	inhibitor		0.1 µM	activity vs control	61%
O=C(Nc1cnn(-c2csc(C(=O)NC3COC3)c2)c1)Nc1ccccc1Cl	enzyme activity	inhibitor		5 µM	remaining activity	98.4%
COCCOc1nc(-c2ccc(Cl)nc2)nc2c1CN(C(=O)c1ncn3ccccc13)CC2	cell-free assay		competition with immobilised ligand	0.1 µM	remaining binding	100%
COc1cc2nccc(Oc3ccc(NC(=O)c4c5n(n(-c6ccc(F)cc6)c4=O)CCCC5)cc3)c2cc1OC	enzyme activity	inhibitor		0.1 µM	inhibition	42%
Cc1ccc(NC(=O)c2ccc(C)c(C(F)(F)F)c2)cc1C#Cc1nn(C2CCC(O)CC2)c2ncnc(N)c12 (centres unmarked)	cell-free assay			10 µM	remaining signal	-2%
C[C@H]1CCN(c2nccc(-c3cnn4ncccc34)n2)C1	binding			1 µM	remaining binding	100%
Nc1ncnc2occ(-c3ccc(NC(=O)Nc4cc(C(F)(F)F)ccc4F)cc3)c12	cell-free assay			20 µM	remaining signal	0.25%
CCOCCn1cc(C(=O)Nc2ccc(-n3nc(-c4cccnc4)cc3C(F)(F)F)cn2)ccc1=O	cell-free assay		competition with immobilised ligand	1 µM	remaining binding	69%
Cc1ccc(C(=O)NCc2ccsc2)cc1C#Cc1cn(C(C)C)c2ncnc(N)c12	enzyme activity	inhibitor		1 µM	activity vs control	0%
Cc1sc(C(=O)NC2COC2)cc1-n1cc(NC(=O)Nc2c(F)cccc2Cl)cn1	enzyme activity	inhibitor		10 µM	remaining activity	83.7%
CC/C(=N\NC(=O)NCc1cccc(O)c1)c1ccc(O)c(C)c1O	enzyme activity	inhibitor		0.1 µM	inhibition	-0.9%
